Assay results from ChEMBL document CHEMBL4351001, “2-Aminoimidazole-based antagonists of the 5-HT6 receptor - A new concept in aminergic GPCR ligand design” (Eur J Med Chem, 2019).

Key:
[1] = Acute oral toxicity in Wistar rat by OECD up and down test guideline method; details: in vivo
Method in brief: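 Female rats given a single oral dose under OECD Test Guideline No. 425 (Acute Oral Toxicity, Up-and-Down Procedure); acute toxicity class assigned.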

[2] = target: T1, 5-hydroxytryptamine receptor 2C (Homo sapiens) (UniProt P28335); assay: Antagonist activity at human 5HT2C serotonin receptor at 10^-5 M relative to control; set-up: scale not given: the % may be the effect or the level left
T1 sequence (whole entry): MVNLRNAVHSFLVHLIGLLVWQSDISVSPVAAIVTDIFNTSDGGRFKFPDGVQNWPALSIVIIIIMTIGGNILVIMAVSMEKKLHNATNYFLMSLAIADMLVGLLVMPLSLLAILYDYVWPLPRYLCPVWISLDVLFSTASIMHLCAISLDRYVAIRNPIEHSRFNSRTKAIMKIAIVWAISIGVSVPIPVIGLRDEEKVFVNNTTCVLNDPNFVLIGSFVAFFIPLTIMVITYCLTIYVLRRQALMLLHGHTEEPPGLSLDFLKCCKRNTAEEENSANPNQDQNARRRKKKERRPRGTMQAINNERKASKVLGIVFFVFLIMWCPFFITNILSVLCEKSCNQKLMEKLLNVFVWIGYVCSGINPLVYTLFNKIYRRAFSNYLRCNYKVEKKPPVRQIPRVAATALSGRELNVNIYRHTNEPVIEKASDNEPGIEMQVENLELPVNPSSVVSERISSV

[3] = target: D(2) dopamine receptor (Homo sapiens, UniProt P14416); assay: Displacement of [3H]-methylspiperone from human D2 long receptor expressed in HEK293 cells measured after 1 hr by liquid scintillation counter method; format: cell-based
Method in brief: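 HEK293 membranes stably expressing human D2L receptor, incubated 1 h at 37°C, then filtered and retained radioactivity counted; (+)-butaclamol 1 μM defines nonspecific binding. Tested in triplicate at 7–8 concentrations (10⁻¹¹–10⁻⁴ M); Ki via Cheng-Prusoff, averaged over at least two independent experiments.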

[4] = target: 5-hydroxytryptamine receptor 7 (Homo sapiens, UniProt P34969); assay: Displacement of [3H]-5-CT from human 5HT7 receptor expressed in HEK293 cells measured after 1 hr by liquid scintillation counter method; format: cell-based; details: read-out: Ki
[5] = Mutagenicity in Salmonella typhimurium TA100 at up to 10 uM measured after 90 mins by Ames test; format: toxicity; details: salmonella enterica subsp. enterica serovar typhimurium
Method in brief: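 Ames microplate fluctuation with S. typhimurium TA100; bacteria exposed to 1 and 10 μM compound 90 min at 37°C in limited-histidine medium, then distributed into histidine-free indicator medium, 72 h at 37°C. Revertant growth scored by colour change (absorbance 420 nm); NQNO 0.5 μM positive control; alert at ≥2.0-fold over baseline and binomial B ≥0.99.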

[6] = target: Cytochrome P450 2D6 (Homo sapiens, UniProt P10635); assay: Inhibition of human recombinant CYP2D6 expressed in Escherichia coli at 6.4 uM using luciferin ME-EGE as substrate preincubated for 5 mins followed by NADPH addition measured after 45 mins by P450-Glo luminescence assay; format: ADME; details: recombinant enzyme, 0.75 h
Method in brief: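 P450-Glo luminescent assays: enzyme, proluciferin and compound (final 0.01–25 μM) preincubated 5 min, reaction started with NADPH regeneration system; incubated at room temperature 30 min (CYP3A4) or 45 min (CYP2D6).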

[7] = in vitro; details: rat, microsomes
[8] = tested on: HepG2; assay: Cytotoxicity against human HepG2 cells assessed as reduction in cell viability measured after 24 hrs by Prestoblue assay; format: cell-based; details: HepG2, 24 h
Method in brief: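 HepG2 cells seeded at 2x10^4 per well in DMEM with 10% FBS, grown 24 h (37°C, 5% CO2), then exposed 24 h to 1, 10, 50 and 100 μM compound. Viability read with PrestoBlue (fluorescence); membrane damage by ToxiLight (luminescence).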

[9] = target: Histamine H1 receptor (Homo sapiens) (UniProt P35367); assay: Antagonist activity at human recombinant H1 histamine receptor at 10^-5 M relative to control; set-up: scale not given: the % may be the effect or the level left
[10] = target: T2, 5-hydroxytryptamine receptor 6 (Homo sapiens, UniProt P50406); assay: Displacement of [3H]LSD from human 5HT6 receptor expressed in HEK293 cells measured after 1 hr by liquid scintillation counter method; format: cell-based
[11] = target: T2, 5-hydroxytryptamine receptor 6; assay: Antagonist activity at human 5HT6 receptor expressed in HEK293 cells assessed as inhibition of 5-CT induced cAMP production measured after 30 mins by TR-FRET assay; format: functional, cell-based
[12] = target: T3, Alpha-1A adrenergic receptor (Rattus norvegicus) (UniProt P43140); assay: Displacement of [3H] prazosin from rat alpha 1A adrenergic receptor at 10^-6 M measured after 60 mins by scintillation counter method relative to control
T3 sequence (whole entry): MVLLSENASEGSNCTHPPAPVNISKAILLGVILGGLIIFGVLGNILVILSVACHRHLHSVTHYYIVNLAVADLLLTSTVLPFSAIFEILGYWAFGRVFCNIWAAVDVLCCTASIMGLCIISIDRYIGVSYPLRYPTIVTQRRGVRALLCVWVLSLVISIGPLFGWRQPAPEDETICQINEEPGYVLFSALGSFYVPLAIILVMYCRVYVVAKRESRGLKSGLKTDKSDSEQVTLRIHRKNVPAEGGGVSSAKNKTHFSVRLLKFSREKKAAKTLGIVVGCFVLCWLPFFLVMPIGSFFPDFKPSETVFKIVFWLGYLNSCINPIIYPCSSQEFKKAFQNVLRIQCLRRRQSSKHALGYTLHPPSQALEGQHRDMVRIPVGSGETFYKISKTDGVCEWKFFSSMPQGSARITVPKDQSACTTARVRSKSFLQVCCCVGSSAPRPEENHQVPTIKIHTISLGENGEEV

[13] = target: T4, Muscarinic acetylcholine receptor M1 (Homo sapiens) (UniProt P11229); assay: Displacement of [3H] pirenzepine from human recombinant muscarinic M1 receptor at 10^-6 M measured after 60 mins by scintillation counter method relative to control
T4 sequence (whole entry): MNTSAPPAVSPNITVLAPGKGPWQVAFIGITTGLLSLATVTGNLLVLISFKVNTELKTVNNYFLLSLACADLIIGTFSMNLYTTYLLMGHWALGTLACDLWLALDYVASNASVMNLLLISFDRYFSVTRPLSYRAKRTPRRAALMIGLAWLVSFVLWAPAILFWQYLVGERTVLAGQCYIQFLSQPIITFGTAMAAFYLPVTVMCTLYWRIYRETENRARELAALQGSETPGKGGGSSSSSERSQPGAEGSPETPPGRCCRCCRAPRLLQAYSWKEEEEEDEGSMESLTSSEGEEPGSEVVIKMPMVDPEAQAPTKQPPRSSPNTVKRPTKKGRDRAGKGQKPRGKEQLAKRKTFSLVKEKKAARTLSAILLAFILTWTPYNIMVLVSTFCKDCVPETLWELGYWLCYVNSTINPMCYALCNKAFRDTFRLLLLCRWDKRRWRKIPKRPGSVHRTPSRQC

[14] = target: hERG (KCNH2) (Homo sapiens, UniProt Q12809); assay: Displacement of [3H] dofetilide from human recombinant ERG at 10^-6 M measured after 60 mins by scintillation counting method relative to control; details: probe [3H]dofetilide
[15] = Solubility of compound in water; format: physicochemical; details: water; read-out: solubility

T2 sequence (P50406 whole entry): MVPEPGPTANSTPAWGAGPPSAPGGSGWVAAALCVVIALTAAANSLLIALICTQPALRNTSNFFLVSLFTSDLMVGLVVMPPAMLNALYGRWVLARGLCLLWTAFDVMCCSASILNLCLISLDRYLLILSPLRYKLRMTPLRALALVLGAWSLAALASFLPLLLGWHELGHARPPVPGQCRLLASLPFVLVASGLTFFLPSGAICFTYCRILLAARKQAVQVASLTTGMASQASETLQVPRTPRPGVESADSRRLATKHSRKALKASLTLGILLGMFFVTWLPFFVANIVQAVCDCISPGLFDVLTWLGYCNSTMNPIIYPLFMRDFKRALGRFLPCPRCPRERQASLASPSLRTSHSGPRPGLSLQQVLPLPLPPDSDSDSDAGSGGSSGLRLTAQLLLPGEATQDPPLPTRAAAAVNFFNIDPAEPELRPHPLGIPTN
Sequence of hERG (KCNH2) (Q12809 whole entry): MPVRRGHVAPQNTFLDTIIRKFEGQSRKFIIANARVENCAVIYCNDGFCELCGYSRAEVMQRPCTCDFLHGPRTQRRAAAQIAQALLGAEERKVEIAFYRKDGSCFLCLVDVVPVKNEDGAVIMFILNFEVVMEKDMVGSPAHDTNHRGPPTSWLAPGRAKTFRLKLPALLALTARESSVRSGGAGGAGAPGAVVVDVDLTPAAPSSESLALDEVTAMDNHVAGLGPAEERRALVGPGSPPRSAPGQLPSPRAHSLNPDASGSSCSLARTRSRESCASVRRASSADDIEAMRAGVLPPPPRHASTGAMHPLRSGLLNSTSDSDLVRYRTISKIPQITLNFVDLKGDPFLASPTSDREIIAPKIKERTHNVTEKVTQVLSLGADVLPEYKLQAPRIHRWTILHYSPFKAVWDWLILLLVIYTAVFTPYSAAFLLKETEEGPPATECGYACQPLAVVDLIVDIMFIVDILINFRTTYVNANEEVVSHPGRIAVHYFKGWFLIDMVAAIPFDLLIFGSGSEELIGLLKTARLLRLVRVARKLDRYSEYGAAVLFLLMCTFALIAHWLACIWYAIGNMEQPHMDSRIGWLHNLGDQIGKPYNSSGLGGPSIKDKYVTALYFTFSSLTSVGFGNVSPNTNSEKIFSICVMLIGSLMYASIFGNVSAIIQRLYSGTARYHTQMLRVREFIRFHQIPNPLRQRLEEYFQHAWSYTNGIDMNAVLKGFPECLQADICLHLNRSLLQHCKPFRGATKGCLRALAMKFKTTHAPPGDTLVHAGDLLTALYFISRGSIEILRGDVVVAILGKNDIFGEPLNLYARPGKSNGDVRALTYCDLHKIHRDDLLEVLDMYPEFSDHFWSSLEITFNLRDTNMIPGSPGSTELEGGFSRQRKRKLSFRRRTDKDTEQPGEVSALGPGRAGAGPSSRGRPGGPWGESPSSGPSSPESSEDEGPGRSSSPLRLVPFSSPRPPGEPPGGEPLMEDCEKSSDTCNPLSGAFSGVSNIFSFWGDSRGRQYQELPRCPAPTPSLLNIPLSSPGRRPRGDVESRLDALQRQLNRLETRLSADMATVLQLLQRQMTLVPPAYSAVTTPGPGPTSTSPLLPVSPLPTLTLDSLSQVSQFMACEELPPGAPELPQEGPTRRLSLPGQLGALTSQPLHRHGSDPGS
Sequence of D(2) dopamine receptor (P14416 whole entry): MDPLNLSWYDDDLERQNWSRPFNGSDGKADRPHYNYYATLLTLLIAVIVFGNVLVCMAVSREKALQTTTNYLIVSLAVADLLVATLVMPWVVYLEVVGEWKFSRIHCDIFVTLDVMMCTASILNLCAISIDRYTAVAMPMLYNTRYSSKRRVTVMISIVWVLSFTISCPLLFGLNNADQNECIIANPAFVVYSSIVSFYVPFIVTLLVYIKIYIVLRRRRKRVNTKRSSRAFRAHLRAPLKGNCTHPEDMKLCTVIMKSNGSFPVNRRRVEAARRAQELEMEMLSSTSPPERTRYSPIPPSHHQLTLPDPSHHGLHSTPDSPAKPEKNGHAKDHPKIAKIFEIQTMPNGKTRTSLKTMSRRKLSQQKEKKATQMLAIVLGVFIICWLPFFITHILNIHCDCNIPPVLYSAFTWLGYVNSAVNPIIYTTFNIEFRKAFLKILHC
Sequence of Histamine H1 receptor (Homo sapiens) (P35367 whole entry): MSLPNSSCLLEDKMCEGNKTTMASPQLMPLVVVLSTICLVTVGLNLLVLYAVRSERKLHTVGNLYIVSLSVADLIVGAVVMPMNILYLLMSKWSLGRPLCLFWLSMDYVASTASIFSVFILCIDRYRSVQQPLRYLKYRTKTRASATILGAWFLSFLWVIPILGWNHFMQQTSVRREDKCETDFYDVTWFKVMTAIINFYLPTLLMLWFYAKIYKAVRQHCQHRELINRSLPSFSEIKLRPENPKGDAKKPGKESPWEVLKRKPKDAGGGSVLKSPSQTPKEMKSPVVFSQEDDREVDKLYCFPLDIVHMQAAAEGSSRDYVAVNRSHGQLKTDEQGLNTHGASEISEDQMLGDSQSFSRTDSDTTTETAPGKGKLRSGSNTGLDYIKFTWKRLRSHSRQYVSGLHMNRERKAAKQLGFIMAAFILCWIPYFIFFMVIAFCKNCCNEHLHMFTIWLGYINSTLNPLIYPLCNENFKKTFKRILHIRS
Sequence of Cytochrome P450 2D6 (P10635 whole entry): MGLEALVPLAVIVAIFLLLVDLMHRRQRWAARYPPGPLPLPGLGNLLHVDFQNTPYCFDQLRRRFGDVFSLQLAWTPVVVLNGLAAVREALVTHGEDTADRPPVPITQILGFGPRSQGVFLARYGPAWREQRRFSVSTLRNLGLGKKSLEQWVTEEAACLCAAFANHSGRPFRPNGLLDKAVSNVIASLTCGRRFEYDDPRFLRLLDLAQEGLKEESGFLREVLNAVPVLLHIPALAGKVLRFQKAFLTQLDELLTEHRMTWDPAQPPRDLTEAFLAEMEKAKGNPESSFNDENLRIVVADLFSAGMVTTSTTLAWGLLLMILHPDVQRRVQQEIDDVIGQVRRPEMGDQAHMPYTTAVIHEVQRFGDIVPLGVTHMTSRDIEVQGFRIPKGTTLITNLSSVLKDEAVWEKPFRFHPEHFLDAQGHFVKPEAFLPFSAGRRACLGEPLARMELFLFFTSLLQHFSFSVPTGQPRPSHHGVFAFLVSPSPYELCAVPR
Sequence of 5-hydroxytryptamine receptor 7 (P34969 whole entry): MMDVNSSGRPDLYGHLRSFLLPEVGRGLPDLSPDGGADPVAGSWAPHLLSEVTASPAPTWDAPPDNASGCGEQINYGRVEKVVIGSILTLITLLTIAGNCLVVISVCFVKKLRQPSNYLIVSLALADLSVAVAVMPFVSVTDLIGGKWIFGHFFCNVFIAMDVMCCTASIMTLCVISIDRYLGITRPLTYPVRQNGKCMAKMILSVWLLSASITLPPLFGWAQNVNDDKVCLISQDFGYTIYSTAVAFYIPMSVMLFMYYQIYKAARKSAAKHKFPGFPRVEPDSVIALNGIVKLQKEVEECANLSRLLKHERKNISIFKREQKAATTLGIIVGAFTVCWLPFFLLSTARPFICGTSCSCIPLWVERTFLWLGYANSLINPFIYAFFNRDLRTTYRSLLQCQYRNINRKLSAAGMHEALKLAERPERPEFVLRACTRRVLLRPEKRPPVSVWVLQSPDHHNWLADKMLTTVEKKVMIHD

Cc1nc(N)[nH]c1-c1cn(S(=O)(=O)c2cccc3ccccc23)c2ccccc12.Cl
LD50 [1]: > 2000 mg/kg | Activity [2]: 50.3% | Ki [3]: 1170 nM | Ki [4]: 2510 nM | Activity [5]: Non-Toxic | inhibition (INH) [6]: Active | microsomal CLint [7]: 60.3 µL/min/mg | IC50 [8]: 15700 nM | Activity [9]: 25.7% | Ki [10]: 8 nM | Kb [11]: 4.8 nM | inhibition [12]: 10.7% | inhibition [13]: -0.3% | inhibition at 1 h, 1 µM [14]: 25.7% | solubility [15]: 1000 to 10000 µg/mL
